RBBP9 inhibitor – human RBBP9 inhibitors, primary screen, biochemical, fluorescence polarization, FP-Rh probe, HTS | recombinant RBBP9 | inhibition, % at 7.94 µM | 220,000 compounds, 0.2% hits;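 active means inhibition above the campaign mean of all tested compounds plus 3 SD, cut at about 14% in these data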;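 further: plate controls were DMSO wells with RBBP9 for no effect and wells lacking RBBP9 protein for full effect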
Target sequence (O75884 whole entry, looked up): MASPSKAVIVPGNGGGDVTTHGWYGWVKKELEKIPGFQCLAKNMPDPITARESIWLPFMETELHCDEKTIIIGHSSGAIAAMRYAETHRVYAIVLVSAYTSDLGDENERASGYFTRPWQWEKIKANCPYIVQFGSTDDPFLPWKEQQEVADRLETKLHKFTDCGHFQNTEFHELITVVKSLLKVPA
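Assay system: recombinant human RBBP9; Reagent: Serine-hydrolase probe FP-Rh, 375 nM pre-mixing; Doses: 7.94 µM single dose, 0.794% DMSO; Incubation: 30 min then 45 min, 25 °C; Detection: fluorescence polarization (mP), excitation 525 nm, emission 598 nm; Evaluation: percent inhibition from mP, scaled between DMSO and no-protein wells.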
PRMT1 inh – PRMT1 methyltransferase inhibitors, primary screen, biochemical, fluorescence polarization | recombinant PRMT1, activity-based probe fluorescence polarization | 370,000 compounds, 1.3% hits | Protein arginine N-methyltransferase 1 (Homo sapiens), Q99873 | inhibition, % at 2.79 µM;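 active means inhibition above about 21% made by adding two undisclosed values, limit read from the data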
PAD4 FP inh – human PAD4 inhibitors, primary screen, biochemical, fluorescence polarization, 1536-well format. 330,000 compounds, 0.41% hits. Protein-arginine deiminase type-4 (Homo sapiens), Q9UM07. recombinant PAD4, RCA probe fluorescence polarization. inhibition, % at 6.36 µM;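 active means percent inhibition above a cutoff equal to the mean of all tested compounds plus 3 SD, cut at about 15% in these data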;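 further: 0% = PAD4 with RCA probe and DMSO and 100% = probe without PAD4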
SIAE primary – human SIAE inhibitors, primary screen, biochemical, fluorescence polarization, FP-Rh probe, 1536-well HTS | Sialate O-acetylesterase (Homo sapiens), Q9HAT2 | SIAE FP-Rh probe binding | inhibition, % at 9.66 µM | 370,000 compounds, 0.69% hits | AID 1053197, 2014;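 active means inhibition above a cutoff: mean of compounds within the control limits plus 3 SD of those, cut at about 17% in these data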;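 further: 0% = plate median of compound wells and 100% = probe without SIAE protein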
GSTO1 counter – inhibitors of recombinant GSTO1, primary screen, counter-screen for RBBP9 inhibitor project, biochemical, fluorescence polarization; inhibition, % at 5.96 µM; 300,000 compounds, 1.1% hits; activity-based probe fluorescence polarization; Glutathione S-transferase omega-1 (Homo sapiens), P78417;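 active means inhibition above the campaign mean inhibition plus 3 SD, cut at about 35% in these data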;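 further: 0% = GSTO1-1 with DMSO and 100% = wells lacking GSTO1-1 enzyme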
Target sequence (P78417 whole entry, looked up): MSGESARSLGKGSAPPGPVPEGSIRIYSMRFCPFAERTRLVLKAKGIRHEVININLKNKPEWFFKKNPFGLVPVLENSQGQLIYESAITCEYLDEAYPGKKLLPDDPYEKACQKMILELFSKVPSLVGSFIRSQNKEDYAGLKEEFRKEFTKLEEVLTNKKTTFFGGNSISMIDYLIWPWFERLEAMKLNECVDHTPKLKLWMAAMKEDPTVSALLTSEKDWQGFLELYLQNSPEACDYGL
SIAE inh conf – human SIAE inhibitors, retest, confirmation, biochemical, fluorescence polarization, FP-Rh probe, triplicate; shares compounds with SIAE primary; SIAE FP-Rh activity-based probe; inhibition, % at 9.66 µM; 2,300 compounds, 13% hits;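 active means mean inhibition of the replicates above the hit cutoff set in the primary screen, cut at about 17% in these data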;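 further: 0% = SIAE with DMSO and probe and 100% = probe without SIAE; inhibitors lower polarization as more probe stays unbound to SIAE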
The depositor's hits bear a star. Shown are actives, neighbours in structure and some others; about 2.7% of the full set was active somewhere.

What do the screens show for `CCCCN(CCCC)c1ncnc2nc[nH]c12`?
RBBP9 inhibitor: -6; PRMT1 inh: 4; PAD4 FP inh: 0; SIAE primary: -4; GSTO1 counter: -9

How did CCN(CC)c1ccc(C=Nc2cccc(S(=O)(=O)N3CCOCC3)c2)c(O)c1 do in these assays?
PRMT1 inh: -3; PAD4 FP inh: 0; SIAE primary: -5

Results for Cc1cc(Br)cn2c(Cc3cccc(F)c3)c(-c3cccc(Cl)c3)nc12 ?
PRMT1 inh: -2; SIAE primary: -9

How did COCCN(C(=O)COC(=O)/C=C/c1cccs1)c1c(N)n(Cc2ccccc2)c(=O)[nH]c1=O do in these assays?
PRMT1 inh: -1; PAD4 FP inh: 0; SIAE primary: 21*; GSTO1 counter: -5; SIAE inh conf: -1

Results for O=C(CSc1nnc(-c2ccco2)o1)NC1CCCCCC1 ?
RBBP9 inhibitor: -10; PRMT1 inh: 0; PAD4 FP inh: -1; SIAE primary: 18*; GSTO1 counter: 1; SIAE inh conf: -1

What do the screens show for `Cc1cc(C)cc(NC(=S)NCc2ccc3[nH]c4c(c3c2)CCCC4)c1`?
RBBP9 inhibitor: -6; PRMT1 inh: 2; PAD4 FP inh: -2; SIAE primary: 17*; GSTO1 counter: 1; SIAE inh conf: 2

How did NC(=O)COC(=O)c1c2c(nc3ccccc13)CCCCC2 do in these assays?
RBBP9 inhibitor: 5; PRMT1 inh: 1; PAD4 FP inh: -1; SIAE primary: 17*; GSTO1 counter: 0; SIAE inh conf: 3

What do the screens show for `COc1cccc(Nc2nc(CN)cs2)n1`?
PRMT1 inh: 0; SIAE primary: 22*; SIAE inh conf: 6

How did Cc1[nH]n(-c2ccc(Br)cc2)c(=O)c1/C=N/NC(=O)c1ccccc1 do in these assays?
PRMT1 inh: 2; SIAE primary: 17*; SIAE inh conf: 2

How did CCCC(=O)Nc1ccc(C(=O)Nc2nc(CC(=O)OCC)cs2)cc1 do in these assays?
RBBP9 inhibitor: -8; PRMT1 inh: 0; PAD4 FP inh: 3; SIAE primary: 5; GSTO1 counter: -6

Results for COc1ccc(CCNC(=O)CNCC(c2ccccc2)N(C)C)cc1OC (stereo not drawn) ?
PRMT1 inh: 1; PAD4 FP inh: -8; SIAE primary: 19*; GSTO1 counter: -2; SIAE inh conf: 1

Results for Fc1ccc(-c2nc3c4ccccc4ccn3c2Cc2cccc(F)c2)cc1 ?
PRMT1 inh: -1; SIAE primary: -5

What do the screens show for `O=C(COC(=O)c1cc(Cl)ccc1O)NCCC1=CCCCC1`?
PRMT1 inh: 0; PAD4 FP inh: -4; SIAE primary: 17*; GSTO1 counter: -9; SIAE inh conf: 0

What do the screens show for `CCC(C)c1c(O)nc(SCC(=O)Nc2ccccc2)[nH]c1=O` (stereo not drawn)?
RBBP9 inhibitor: -5; PRMT1 inh: 3; PAD4 FP inh: 7; SIAE primary: 4; GSTO1 counter: 21

What do the screens show for `O=C1c2ccccc2NC(c2ccc(-c3ccc(Br)cc3)o2)N1O` (stereo not drawn)?
RBBP9 inhibitor: -4; PRMT1 inh: 1; PAD4 FP inh: -5; SIAE primary: -6; GSTO1 counter: -18

What do the screens show for `COc1cccc(/C=N/NC(=O)C(=O)N/N=C/c2cccc(OC)c2O)c1O`?
RBBP9 inhibitor: -4; PRMT1 inh: 6; SIAE primary: -2

How did CC1CCN(C(C(=O)Nc2ccc(C(C)C)cc2)c2ccc3c(c2)OCO3)CC1 (stereo not drawn) do in these assays?
RBBP9 inhibitor: -10; PRMT1 inh: -4; PAD4 FP inh: 2; SIAE primary: -3; GSTO1 counter: 5

How did CCOC(=O)c1sc(Nc2nc3c(OC)cccc3s2)cc1C do in these assays?
RBBP9 inhibitor: 3; PRMT1 inh: -1; PAD4 FP inh: 0; SIAE primary: 19*; GSTO1 counter: -22; SIAE inh conf: 1

Results for O=C1CC(c2ccco2)CC2=C1C=Nc1ccccc1N2 (stereo not drawn) ?
RBBP9 inhibitor: 3; PRMT1 inh: 7; PAD4 FP inh: 2; SIAE primary: -8; GSTO1 counter: -11

What do the screens show for `O=C(CSc1nc2c(c(C(F)(F)F)n1)CCc1ccccc1-2)NCc1ccc(F)cc1`?
RBBP9 inhibitor: -4; PRMT1 inh: -2; PAD4 FP inh: 1; SIAE primary: 3; GSTO1 counter: 1

Results for Nc1cc(OCC(F)(F)F)cc([N+](=O)[O-])c1 ?
RBBP9 inhibitor: -8; PRMT1 inh: -1; PAD4 FP inh: 1; SIAE primary: -1; GSTO1 counter: -2

How did O=C(CSc1ncn[nH]1)c1ccccc1 do in these assays?
RBBP9 inhibitor: 4; PRMT1 inh: 13; PAD4 FP inh: 4; SIAE primary: -4; GSTO1 counter: 1

What do the screens show for `Cc1ccc(C(=O)NCCOc2cccc(C)c2)cc1`?
RBBP9 inhibitor: -2; PRMT1 inh: -3; PAD4 FP inh: 2; SIAE primary: -3; GSTO1 counter: 8

What do the screens show for `O=[N+]([O-])c1ccccc1/C=N/n1c(-c2cccnc2)n[nH]c1=S`?
RBBP9 inhibitor: -1; PRMT1 inh: 1; PAD4 FP inh: 5; SIAE primary: 17*; GSTO1 counter: 5; SIAE inh conf: 0

How did Cc1nc2c3cc(F)ccc3n(Cc3ccc(F)cc3)c2s1 do in these assays?
RBBP9 inhibitor: -1; PRMT1 inh: 7; PAD4 FP inh: 4; SIAE primary: 1; GSTO1 counter: -9

What do the screens show for `N#C/C(=C\c1cccnc1)C(=O)Nc1ccccc1`?
RBBP9 inhibitor: 4; PRMT1 inh: 3; PAD4 FP inh: 1; SIAE primary: 2; GSTO1 counter: -1

What do the screens show for `COc1ccc(N=C2SC(C(=O)O)CC(=O)N2Cc2ccc(OC)c(OC)c2)cc1` (stereo not drawn)?
RBBP9 inhibitor: 5; PRMT1 inh: -1; PAD4 FP inh: -1; SIAE primary: 80*; GSTO1 counter: -2; SIAE inh conf: -1

What do the screens show for `Cc1ccnc(NC(=O)CC(NC(=O)c2ccccc2Cl)c2ccccc2)c1` (stereo not drawn)?
PRMT1 inh: 1; PAD4 FP inh: -1; SIAE primary: 2; GSTO1 counter: 2

How did Cc1ccn2c(Nc3ccccc3C)c(-c3ccccn3)nc2c1 do in these assays?
RBBP9 inhibitor: -3; PRMT1 inh: -2; PAD4 FP inh: -3; SIAE primary: 18*; GSTO1 counter: 7; SIAE inh conf: 5

How did CC(=O)N1CCN(C2c3cccc4cccc(c34)C2NS(=O)(=O)c2ccccc2)CC1 (stereo not drawn) do in these assays?
RBBP9 inhibitor: 9; PRMT1 inh: 0; PAD4 FP inh: -7; SIAE primary: 24*; GSTO1 counter: 1; SIAE inh conf: -3

How did C=C(C)c1cccc(C(C)(C)NC(=O)Nc2ccc3[nH]c(=O)[nH]c3c2)c1 do in these assays?
RBBP9 inhibitor: -3; PRMT1 inh: 0; PAD4 FP inh: -1; SIAE primary: 19*; GSTO1 counter: 3; SIAE inh conf: 3

Results for O=C(CC1Sc2ncnn2C1=O)Nc1ccc(Cl)cc1 (stereo not drawn) ?
RBBP9 inhibitor: -4; PRMT1 inh: 9; PAD4 FP inh: -1; SIAE primary: 3; GSTO1 counter: 5

What do the screens show for `Cc1ccc(NC(=S)c2ccc(N(C)C)cc2)cc1`?
RBBP9 inhibitor: -5; PRMT1 inh: 1; PAD4 FP inh: -3; SIAE primary: 17*; GSTO1 counter: 4; SIAE inh conf: 0
